# From PubChem BioAssay
# pPAFAH FP inh = pPAFAH (human) enzyme inhibition. Q13093. recombinant pPAFAH, FP-rhodamine probe fluorescence polarization. inhibition, % at 3.39 µM. 330,000 compounds, 1.5% hits. AID 463082;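 active means inhibition above the mean inhibition across the screen plus 3 SD, cut at about 25% in these data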;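 further: inhibitors block binding of the rhodamine activity-based probe so polarization drops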
# Target sequence (Q13093 whole entry, looked up): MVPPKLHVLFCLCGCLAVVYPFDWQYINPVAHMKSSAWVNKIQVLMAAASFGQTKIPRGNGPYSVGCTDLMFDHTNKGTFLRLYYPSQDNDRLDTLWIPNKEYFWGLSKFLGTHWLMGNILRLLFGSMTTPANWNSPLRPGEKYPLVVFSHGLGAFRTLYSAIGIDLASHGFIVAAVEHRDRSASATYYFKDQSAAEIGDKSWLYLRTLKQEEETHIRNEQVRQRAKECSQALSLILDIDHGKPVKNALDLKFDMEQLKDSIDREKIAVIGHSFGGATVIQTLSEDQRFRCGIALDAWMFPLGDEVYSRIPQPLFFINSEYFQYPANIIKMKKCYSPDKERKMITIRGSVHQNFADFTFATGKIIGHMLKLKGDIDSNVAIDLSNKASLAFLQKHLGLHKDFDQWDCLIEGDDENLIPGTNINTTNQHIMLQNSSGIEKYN
# Apaf-1 inh = human Apaf-1 inhibition | O14727 | reconstituted apoptosome caspase-3 activity, DEVD-Rh110 fluorescence | inhibition, % at 20 µM | 330,000 compounds, 0.71% hits; active means inhibition of at least 40% at 20 µM
#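 Material: reconstituted apoptosome with Apaf-1, cytochrome c, caspase-9, procaspase-3, dATP / Buffer or medium: pH 7.5 Hepes buffer with CHAPS, BSA, DTT / Also added: cytochrome c with DEVD-Rh110 / Schedule: compound with Apaf-1, dATP, procaspase-3 30 min, then 50 min reaction, room temperature / Technique: rhodamine 110 fluorescence at Ex 480/Em 540 nm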
# PAFAH2 inh = inhibitors of human PAFAH2; Q99487; recombinant PAFAH2, FP-rhodamine activity probe, fluorescence polarization; inhibition, % at 3.39 µM; 340,000 compounds, 0.99% hits;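 active means inhibition above the mean over all tested compounds plus 3 SD, cut at about 30% in these data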;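 further: inhibitors block probe labeling of enzyme so polarization drops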
# PAFAH1B3 FP inh = blocks human PAF acetylhydrolase 1B catalytic subunit 3. recombinant PAFAH1B3, FP-rhodamine probe, fluorescence polarization. 340,000 compounds, 0.28% hits. Q15102. inhibition, % at 3.39 µM;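 active means inhibition above the screen-wide average of all tested compounds plus 3 SD, cut at about 25% in these data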
# PAFAH1B2 FP inh = blocks human PAF acetylhydrolase 1b catalytic subunit 2; P68402; inhibition, % at 3.39 µM; 340,000 compounds, 1.2% hits; recombinant PAFAH1B2, FP-rhodamine activity probe, fluorescence polarization; AID 492953;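 active means inhibition above the mean of all tested compounds plus 3 SD, cut at about 24% in these data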
# Target sequence (P68402 whole entry, looked up): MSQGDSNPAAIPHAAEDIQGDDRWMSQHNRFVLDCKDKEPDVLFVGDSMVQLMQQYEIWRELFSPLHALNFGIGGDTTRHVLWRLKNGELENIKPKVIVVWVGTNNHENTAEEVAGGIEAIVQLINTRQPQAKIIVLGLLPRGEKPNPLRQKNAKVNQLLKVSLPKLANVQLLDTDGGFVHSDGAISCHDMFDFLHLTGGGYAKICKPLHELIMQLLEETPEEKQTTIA
# Apaf-1 inh conf2 = Apaf-1 inhibition, single-dose confirmed; shares compounds with Apaf-1 inh; reconstituted apoptosome, caspase-3 DEVD-Rh110 fluorescence; inhibition, % at 20 µM; 1,800 compounds, 25% hits; AID 504614;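 active means mean inhibition of at least 40% at 20 µM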
# Rh110 interf inh = interferes with Rh110 fluorescence, flagging false Apaf-1 inhibitors; shares compounds with Apaf-1 inh; 1,800 tested, under 10 active; AID 504615; activation (fluorescence interference), % at 20 µM; Rh110 fluorescence interference, quenched caspase reaction;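 active means signal rise of 40% or more at 20 µM, treated as a fluorescence artifact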
# Apaf1 inh interf = counter-screen for Apaf-1 inhibitors: fluorescence interference, dose response; shares compounds with Apaf-1 inh; fluorescence interference counterscreen, Apaf-1 assay format; IC50, µM; 460 tested, under 10 active; AID 588538; call rule not given here
# PAFAH2 FP conf = PAFAH2 (human) inhibition, confirmed | shares compounds with PAFAH2 inh | recombinant PAFAH2, FP-rhodamine activity probe, fluorescence polarization | inhibition, % at 3.39 µM | 2,300 compounds, 65% hits | AID 493030;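 active means mean inhibition over three repeats above a set limit taken from the earlier primary screen, cut at about 30% in these data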;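 further: inhibitor blocks binding of rhodamine activity probe so polarization falls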
# PAFAH1B3 confirm = confirmation of human PAFAH1B3 inhibitors | shares compounds with PAFAH1B3 FP inh | recombinant PAFAH1B3, FP-Rh activity-based probe, fluorescence polarization | inhibition, % at 3.39 µM | 390 compounds, 30% hits;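 active means average inhibition over triplicate runs above the hit cutoff set in the earlier primary screen, cut at about 25% in these data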
# A number is an active result; 0 = inactive; - = not tested or not shown. Rows were chosen to be rich in hits. Some 3.1% of all compounds tested hit in one or more screens of this group.
SMILES,pPAFAH FP inh,Apaf-1 inh,PAFAH2 inh,PAFAH1B3 FP inh,PAFAH1B2 FP inh,Apaf-1 inh conf2,Rh110 interf inh,PAFAH2 FP conf,others
Cc1cccc(N2C(=O)NC(=O)/C(=C\c3cc(C)n(-c4sc5c(c4C#N)CCCC5)c3C)C2=O)c1C,0,0,33,0,0,-,-,0,
CCC(C)n1c(O)c(C=NCCN2CCOCC2)c(=O)[nH]c1=S (stereo not drawn),0,0,0,0,0,-,-,-,
CCn1c(O)c(/C=N/NC(=O)c2ccccc2)c(=O)n(CC)c1=S,0,0,-,-,-,-,-,-,
COCCNC(=O)c1c(N)n(Cc2ccco2)c2nc3ccccc3nc12,0,0,0,0,0,-,-,-,
Cc1cccc(N2C(=O)NC(=O)/C(=C\c3ccc4c(c3)CCCN4Cc3ccccc3)C2=O)c1,0,0,33,0,0,-,-,37,
CCCNC(=O)N1[C@H]2CC[C@@H]1C(C(=O)OC)=C(c1ccc(Cl)c(C(F)(F)F)c1)C2,0,0,0,0,0,-,-,-,
CCOc1ccc(N2C(=O)/C(=C\c3cccs3)C(=O)NC2=S)cc1,0,0,-,-,-,-,-,-,
Cc1ccc(N2C(=O)NC(=O)/C(=C\c3cccn3C(C)(C)C)C2=O)cc1,0,0,43,0,0,-,-,0,
O=c1[nH]c(=S)n(C2CCCCC2)c(O)c1/C=N/N1CCOCC1,0,0,0,0,0,-,-,-,
CCOC(=O)c1c(N)n(CCN2CCCCC2)c2nc3ccccc3nc12,0,0,0,0,0,-,-,-,
O=C1CC23c4ccccc4N4C(=O)CC5OCC=C6CN1C2CC6C5C43 (stereo not drawn),-,-,0,0,0,-,-,-,
CNCC(=O)c1ccccc1,0,0,-,-,-,-,-,-,
O=P(Oc1ccccc1)(Oc1ccccc1)C(O)c1ccccc1 (stereo not drawn),0,0,30,0,0,-,-,0,
CN1CCc2cc(O)cc3c2[C@H]1Cc1ccc(O)c(O)c1-3,0,0,0,0,0,-,-,-,
CCCCOCCCn1c(N)c(C(=O)OC(C)COC)c2nc3ccccc3nc21 (stereo not drawn),0,0,0,0,0,-,-,-,
O=C(N/N=C/C1C(=O)NC(=S)N(c2ccccc2)C1=O)c1cc(Br)c(O)c(Br)c1 (stereo not drawn),0,0,37,0,0,-,-,0,
CCC(C)NC(=O)c1c(N)n(CCCOC)c2nc3ccccc3nc12 (stereo not drawn),0,91,0,62,0,59,0,-,Apaf1 inh interf=0;PAFAH1B3 confirm=0
O=c1[nH]c(=S)n(C2CC2)c(O)c1/C=N/Nc1ccccc1,0,0,0,0,0,-,-,-,
COC(=O)C1=C(c2ccc(Cl)c(C(F)(F)F)c2)C[C@@H]2CC[C@H]1N2C(=O)NCCOc1ccc(OC)cc1,0,40,0,0,0,0,0,-,
O=C1NC(=O)C(CCc2ccncc2)(CCc2ccncc2)C(=O)N1C1CCCCC1,0,0,0,0,0,-,-,-,
C/C(=N\N1CCCCCC1)c1c(O)n(C)c(=O)n(C)c1=O,0,0,-,-,-,-,-,-,
COCCCn1c(N)c(C(=O)Nc2ccccc2)c2nc3ccccc3nc21,0,51,-,-,-,0,0,-,
CCC1CCCCN1CC(=O)c1ccc(OC(F)F)cc1 (stereo not drawn),0,0,0,0,0,-,-,-,
COCCNC(=O)c1c(NC(=O)c2ccco2)n(Cc2ccccc2)c2nc3ccccc3nc12,0,53,0,0,0,0,0,-,
CCCNC(=O)N1CCC2(CC1)OCCO2,0,0,0,0,0,-,-,-,
SMILES,pPAFAH FP inh,Apaf-1 inh,PAFAH2 inh,PAFAH1B3 FP inh,PAFAH1B2 FP inh,Apaf-1 inh conf2,Rh110 interf inh,PAFAH2 FP conf,others
COc1cc2c(cc1O)[C@@H]1Cc3ccc(OC)c(O)c3CN1CC2,0,93,0,37,0,58,0,-,Apaf1 inh interf=0;PAFAH1B3 confirm=0
COc1ccc(N2C(=O)NC(=O)/C(=C/c3ccc4c(c3)Cc3ccccc3-4)C2=O)cc1,0,0,-,-,-,-,-,-,
CC[C@H](C)[C@@H]1O[C@@]2(C=CC1C)CC1C[C@@H](CC=C(C)C(O[C@H]3CC(OC)C(O[C@H]4CC(OC)C(O)C(C)O4)C(C)O3)C(C)C=CC=C3CO[C@@H]4C(O)C(C)=C[C@@H](C(=O)O1)[C@]34O)O2 (stereo partly drawn),0,0,-,-,-,-,-,-,
COCCCn1c(N)c(C(=O)NCc2ccco2)c2nc3ccccc3nc21,0,95,-,-,-,0,0,-,
Cn1c(O)c(/C=C/C=Nc2ccccc2)c(=O)n(C)c1=S,0,0,0,0,0,-,-,-,
O=C1NC(=O)N(C2CCCCC2)C(=O)C1C1c2ccccc2C(=O)N1Cc1ccccc1 (stereo not drawn),0,0,45,0,0,-,-,41,
O=[N+]([O-])c1cccc(CN2CCN(Cc3ccc(Br)cc3)CC2)c1,0,0,0,0,0,-,-,-,
Cc1c2ccncc2c(C)c2c1[nH]c1ccccc12,0,67,0,0,0,0,0,-,
COCCCn1c(N)c(C(=O)Nc2sc3c(c2C(=O)OC)CCCC3)c2nc3ccccc3nc21,0,90,0,0,0,0,0,-,
CCC(C)n1c(O)c(/C=N/NC(=O)c2ccncc2)c(=O)[nH]c1=S (stereo not drawn),0,0,58,0,0,-,-,62,
CCC(C)n1c(O)c(/C=N/Nc2ccccc2)c(=O)[nH]c1=S (stereo not drawn),0,0,40,0,0,-,-,0,
CN1CCc2cc3c(c4c2C1Cc1ccccc1-4)OCO3 (stereo not drawn),29,91,0,0,0,67,0,-,Apaf1 inh interf=0
CCC(C)n1c(O)c(C=NCCc2ccccc2)c(=O)[nH]c1=S (stereo not drawn),0,0,47,0,0,-,-,45,
CCOc1ccc(N2C(=O)/C(=C/c3ccco3)C(=O)NC2=S)cc1,0,0,94,0,0,-,-,63,
CC1=CC(=O)NP(=O)(Oc2ccc3ccccc3c2)N1 (stereo not drawn),0,0,45,0,0,-,-,0,
CCC(C)n1c(O)c(C=NCC2CCCO2)c(=O)[nH]c1=S (stereo not drawn),0,0,51,0,0,-,-,38,
COCCCn1c(N)c(C(=O)OC(C)COC)c2nc3ccccc3nc21 (stereo not drawn),0,74,0,0,0,0,0,-,
O=C1NC(=S)NC(=O)C1c1ccccc1,-,-,0,0,0,-,-,-,
O=S1(=O)N(CCN2CC=C(c3c[nH]c4cc(F)ccc34)CC2)c2cccc3c2N1CCC3,0,51,0,0,0,0,0,-,
